In the M2OR odorant receptor database:
Changes are numbered by the printed parent chain.

How the values were obtained:
Settings in all cases: stereoisomer not certain
O2T11 = system: T1, O2T11
T1 sequence (whole entry): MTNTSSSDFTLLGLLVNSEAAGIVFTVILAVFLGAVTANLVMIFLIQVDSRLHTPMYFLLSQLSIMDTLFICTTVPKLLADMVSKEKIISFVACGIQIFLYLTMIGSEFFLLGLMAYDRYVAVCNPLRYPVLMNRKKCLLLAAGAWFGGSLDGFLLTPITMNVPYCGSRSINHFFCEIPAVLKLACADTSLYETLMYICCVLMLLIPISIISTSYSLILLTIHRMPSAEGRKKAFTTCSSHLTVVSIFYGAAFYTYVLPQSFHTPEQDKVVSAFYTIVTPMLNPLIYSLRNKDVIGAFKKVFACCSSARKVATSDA
Outline: (§1)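 Each receptor–molecule pair is labelled responsive or non-responsive (inactive) according to whether the original authors judged the measured signal statistically different from baseline. The data were taken from the main text and supplementary material of published papers and checked for typos and inconsistencies. Assay methods differed by source, with transient luciferase assays in mammalian cell lines being common.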

O2T27 L36V V134D = system: T2, O2T27 L36V V134D
T2 sequence (whole entry): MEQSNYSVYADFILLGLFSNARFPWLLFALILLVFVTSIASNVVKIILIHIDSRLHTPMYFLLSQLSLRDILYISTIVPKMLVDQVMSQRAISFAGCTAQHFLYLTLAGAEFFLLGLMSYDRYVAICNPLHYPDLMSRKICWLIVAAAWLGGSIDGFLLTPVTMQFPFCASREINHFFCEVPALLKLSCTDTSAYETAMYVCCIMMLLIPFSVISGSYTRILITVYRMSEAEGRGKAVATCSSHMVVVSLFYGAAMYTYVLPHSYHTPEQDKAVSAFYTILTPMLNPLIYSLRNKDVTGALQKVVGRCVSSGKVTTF
Outline: as §1

O2T29 Q24R = system: T3, O2T29 Q24R
T3 sequence (whole entry): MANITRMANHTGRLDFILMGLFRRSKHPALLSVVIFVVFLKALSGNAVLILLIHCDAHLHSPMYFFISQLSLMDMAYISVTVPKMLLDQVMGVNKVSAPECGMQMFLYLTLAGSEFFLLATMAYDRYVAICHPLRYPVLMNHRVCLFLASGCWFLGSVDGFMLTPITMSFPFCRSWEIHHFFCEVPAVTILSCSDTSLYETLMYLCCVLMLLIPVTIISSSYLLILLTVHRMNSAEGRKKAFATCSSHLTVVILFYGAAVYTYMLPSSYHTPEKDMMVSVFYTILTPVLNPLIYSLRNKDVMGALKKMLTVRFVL
Outline: as §1

O2T33 A169V = system: T4, O2T33 A169V
T4 sequence (whole entry): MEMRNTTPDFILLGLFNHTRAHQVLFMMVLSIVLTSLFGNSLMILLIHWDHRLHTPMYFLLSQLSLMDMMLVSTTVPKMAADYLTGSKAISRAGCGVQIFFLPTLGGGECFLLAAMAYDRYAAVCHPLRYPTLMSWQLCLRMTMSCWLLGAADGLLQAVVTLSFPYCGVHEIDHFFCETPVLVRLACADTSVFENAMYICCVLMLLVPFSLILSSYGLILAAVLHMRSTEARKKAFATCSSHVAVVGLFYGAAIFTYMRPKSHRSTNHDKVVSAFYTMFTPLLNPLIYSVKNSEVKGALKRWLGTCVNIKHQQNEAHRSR
Outline: as §1

O2T33 G297E I309L = system: T5, O2T33 G297E I309L
T5 sequence (whole entry): T4 sequence (whole entry) with V169A, G297E, I309L
Outline: as §1

O2T34 Q6P R267P = system: T6, O2T34 Q6P R267P
T6 sequence (whole entry): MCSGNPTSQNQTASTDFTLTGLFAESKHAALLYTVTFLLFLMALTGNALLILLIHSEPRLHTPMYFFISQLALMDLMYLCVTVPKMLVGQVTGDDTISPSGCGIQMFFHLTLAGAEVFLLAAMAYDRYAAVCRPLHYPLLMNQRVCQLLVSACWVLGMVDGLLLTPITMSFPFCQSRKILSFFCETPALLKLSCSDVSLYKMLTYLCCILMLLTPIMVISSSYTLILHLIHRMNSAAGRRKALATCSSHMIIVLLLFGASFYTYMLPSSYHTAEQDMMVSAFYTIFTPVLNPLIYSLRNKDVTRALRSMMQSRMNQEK
Outline: as §1

O2T34 R267P = system: T7, O2T34 R267P
T7 sequence (whole entry): T6 sequence (whole entry) with P6Q
Outline: as §1

O4A47 = system: T8, O4A47
T8 sequence (whole entry): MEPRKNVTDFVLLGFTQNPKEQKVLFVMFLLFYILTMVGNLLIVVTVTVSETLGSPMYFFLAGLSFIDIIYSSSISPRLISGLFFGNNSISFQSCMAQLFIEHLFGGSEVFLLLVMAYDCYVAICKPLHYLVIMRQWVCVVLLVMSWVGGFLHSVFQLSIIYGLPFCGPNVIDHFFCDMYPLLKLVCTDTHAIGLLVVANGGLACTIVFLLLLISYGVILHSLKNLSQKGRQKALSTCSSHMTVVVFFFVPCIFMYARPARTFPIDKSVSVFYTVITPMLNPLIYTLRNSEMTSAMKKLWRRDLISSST
Outline: as §1

O4C46 S240F C252Y K288R = system: O4C46 S240F C252Y K288R
Outline: as §1

O4F15 A272T = system: T9, O4F15 A272T
T9 sequence (whole entry): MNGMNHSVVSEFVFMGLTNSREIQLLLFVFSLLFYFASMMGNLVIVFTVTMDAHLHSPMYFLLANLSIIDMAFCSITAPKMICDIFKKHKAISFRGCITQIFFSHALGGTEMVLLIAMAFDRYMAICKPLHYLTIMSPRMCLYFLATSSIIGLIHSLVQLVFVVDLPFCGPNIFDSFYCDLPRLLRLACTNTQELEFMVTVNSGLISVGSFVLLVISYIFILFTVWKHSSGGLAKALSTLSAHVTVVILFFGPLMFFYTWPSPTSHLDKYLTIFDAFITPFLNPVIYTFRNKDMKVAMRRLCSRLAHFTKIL
Outline: as §1

Measured: odorant receptor agonist call;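 further: active if original authors judged signal statistically different from baseline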

CC1=C(O)C(=O)C(C)O1 (centres undefined)
inactive: all assays above

CC1=C(O)C(=O)OC1C (centres undefined)
inactive: all assays above

CCCC(S)CCOC(C)=O (centres undefined)
inactive: all assays above

CC1=NC(C)C(C)S1 (centres undefined)
inactive: all assays above

Cc1cnc(C)c(C)n1
inactive: all assays above

CCCCCCC=CCCC=O
not listed: O4F15 A272T
inactive: all other assays above

CCC1OC(=O)C(O)=C1C (centres undefined)
inactive: all assays above

CCC1OC(C)=C(O)C1=O (centres undefined)
inactive: all assays above
